Here are results for 97 molecules from PubChem BioAssay AID588621 (Sanford-Burnham Center for Chemical Genomics, 2011).

Among all 360,000 compounds or so, about 890 (0.25%) were called active.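 The calls were made as follows: active = inhibition at 20 µM, scaled per plate between control wells, above about 37% (limit read from the data); inactive = the rest.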 Many of the other results were omitted from the sample, so actives are more common in it than they were.

A word on the inhibition: it is the drop in the measured response relative to a control, in per cent.

Chain of Tyrosine-protein phosphatase non-receptor type 5 (Homo sapiens) (P54829 whole entry, looked up): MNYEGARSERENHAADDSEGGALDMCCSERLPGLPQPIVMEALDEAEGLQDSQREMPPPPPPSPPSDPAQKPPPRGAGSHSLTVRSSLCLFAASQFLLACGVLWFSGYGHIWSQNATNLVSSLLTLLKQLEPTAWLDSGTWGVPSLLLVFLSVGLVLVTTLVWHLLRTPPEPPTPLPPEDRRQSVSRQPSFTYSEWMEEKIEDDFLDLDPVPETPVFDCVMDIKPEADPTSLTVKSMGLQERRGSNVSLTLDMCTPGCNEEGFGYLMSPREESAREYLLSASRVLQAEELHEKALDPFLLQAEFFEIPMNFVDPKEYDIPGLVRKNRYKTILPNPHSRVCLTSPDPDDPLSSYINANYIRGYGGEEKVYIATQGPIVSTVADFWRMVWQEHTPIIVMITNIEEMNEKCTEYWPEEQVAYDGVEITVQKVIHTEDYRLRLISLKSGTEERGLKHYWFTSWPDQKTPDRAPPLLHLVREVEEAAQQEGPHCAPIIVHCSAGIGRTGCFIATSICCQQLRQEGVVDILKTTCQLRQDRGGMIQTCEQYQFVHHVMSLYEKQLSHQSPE

This test concerns the target Tyrosine-protein phosphatase non-receptor type 5 (Homo sapiens) (UniProt P54829). Description: inhibition of human PTPN5 enzyme activity – biochemical, fluorescence intensity, uHTS, primary screen (AID 588621).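 Also: 0% = DMSO with enzyme and substrate and 100% = substrate only without enzyme.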 The conditions noted are these: recombinant STEP, OMFP fluorogenic substrate, at 20 µM, hits give high values. The essentials:
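Also added – OMFP at 25 µM · Test system – STEP tyrosine phosphatase · Technique – FITC-channel fluorescence of OMFP product · Schedule – 20 min at room temperature, dark · Evaluation – control-normalized % inhibition with plate pattern correction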
Turning to `Cc1csc2nc(COC(=O)c3cccc(N(C)C)c3)cc(=O)n12`, the inhibition was -2.7% (inactive).

With `COc1ccc(CCNC(=O)c2ccc(CS(=O)(=O)c3ccc(Br)cc3)o2)cc1OC`, the inhibition is -1.6% (inactive).

In the case of `CCn1c(/C=N/NC(=O)c2ccc(OC)cc2)nc2ccccc21`, the inhibition was 2.2% (inactive).

`CCN(C(=O)COc1ccc(C(=O)c2ccccc2)cc1)c1ccccc1`: the inhibition is -1.7% (inactive).

For `COc1ccc2[nH]c(=O)c(-c3noc(-c4ccc(F)cc4)n3)cc2c1`, the inhibition is 95.7% (active).

For the molecule `O=C(CCSCCc1ccccn1)Nc1nccs1`, the inhibition is -2.2% (inactive).

With `Cc1ccc(NC2=C(Cl)C(=O)OC2OC(=O)c2ccccc2C)cc1` (configuration not stated), the inhibition is -1.2% (inactive).

Take `CCCC(=O)N1CCC1(C)C(=O)NCc1ccc(C(C)C)cc1` (configuration not stated): the inhibition is 1.5% (inactive).

In the case of `S=C(c1ccc(-c2ccccc2)o1)N1CCCCC1`, the inhibition is 10% (inactive).

`O=C(N/N=C/c1coc2ccccc2c1=O)c1cc2ccccc2o1`: the inhibition was 43.4% (active).

`O=C(COC(=O)/C=C/c1ccc(Br)o1)Nc1cccc(S(=O)(=O)N2CCOCC2)c1`: the inhibition is 2.1% (inactive).

As to `COc1ccc(CN2CCCC(CNC(=O)c3ccc(F)cc3)C2)cc1OC` (configuration not stated), the inhibition is 0.7% (inactive).

For the molecule `CCCCN(C)Cc1c(C)[nH]c2ccc(Cl)cc2c1=O`, the inhibition was -4.1% (inactive).

On to `COc1ccc(-c2cc(C(F)(F)F)nc(S(C)(=O)=O)n2)cc1OC`, for which the inhibition is 0.2% (inactive).

Regarding `CC(C)C1CC2=C(C(=O)OC(C)(C)O2)C(c2ccc(F)cc2)O1` (configuration not stated), the inhibition is 0% (inactive).

Turning to `CCc1ccc(C2C(C#N)=C(N)N(N3CCOCC3)C3=C2C(=O)CC(C)(C)C3)s1` (configuration not stated), the inhibition is -1.9% (inactive).

Take `CSCCC(NC(=O)COc1ccccc1)C(=O)N(C)CC(=O)Nc1ccc(C)cc1` (configuration not stated): the inhibition is -3.9% (inactive).

On to `O=C(CCS(=O)(=O)c1ccc2c(c1)NC(=O)CS2)NCc1ccccc1Cl`, for which the inhibition is 1.6% (inactive).

Take `c1ccc(-c2ccnc3nc(-n4cccc4)nn23)cc1`: the inhibition was -3.2% (inactive).

On to `CCc1ccccc1NC(=O)CN1CCN(C(=O)c2cc(C3CC3)nn2-c2ccccc2)CC1`, for which the inhibition is -3.2% (inactive).

Take `CCCCc1nccn1CCn1ccnc1CCCC`: the inhibition was 1.5% (inactive).

For `CCC(=O)c1cc2c(cc1NC(=O)c1cccs1)OCCO2`, the inhibition was -2.5% (inactive).

As to `C/C(=N\Nc1ccccc1)c1cccs1`, the inhibition was -1.1% (inactive).

As to `Cc1[nH]c2ccccc2c1C(=O)C(=O)NCc1nnnn1-c1cccc(F)c1`, the inhibition was 0.6% (inactive).

Take `O=C(COC(=O)Cc1ccc(Br)cc1)Nc1c(F)c(F)c(F)c(F)c1F`: the inhibition was -0.2% (inactive).

For the molecule `CCCCOc1ccc(NC(=O)[C@@H]2CCCN2C(=O)C2CCN(S(=O)(=O)c3ccc(C)cc3)CC2)cc1`, the inhibition was -0.4% (inactive).

Consider `CC(=O)c1nc(N2C(=O)C3CC=C(C)CC3C2=O)sc1C` (configuration not stated), for which the inhibition was -0.6% (inactive).

Take `COc1ccc(NS(=O)(=O)c2cccc3nsnc23)cc1Cl`: the inhibition was -1.2% (inactive).

As for `O=C(COC(=O)COc1cccc(F)c1)NCC1CCCCC1`, the inhibition is -3.8% (inactive).

Turning to `Cc1ccc(-c2nnc(-c3ccc(NC(=O)c4cccs4)cc3)o2)cc1`, the inhibition is 54.4% (active).

Regarding `Cc1ccc(-n2c(C)cc(/C=C(\C#N)C(=O)NCC3CCCO3)c2C)cc1` (configuration not stated), the inhibition is 0.4% (inactive).

As for `Cc1ccc(-n2c(N)c(C(=O)N3CCOCC3)sc2=S)c(C)c1`, the inhibition is 5.2% (inactive).

Consider `CN(C)c1ccc(CNC23CN4CN(CN(C4)C2)C3)cc1`, for which the inhibition is -4.8% (inactive).

For the molecule `S=C(Nc1ccc2c(c1)OCO2)N1CCCC1`, the inhibition was -3.3% (inactive).

As for `Cc1ccc(S(=O)(=O)c2c[nH]c3ccc(Cl)cc3c2=O)cc1`, the inhibition was 37.4% (active).

With `CC(C)(C)c1ccc(SCCc2ccncc2)cc1`, the inhibition was 0% (inactive).

In the case of `C/C(=N\Nc1ccc(S(N)(=O)=O)cc1[N+](=O)[O-])c1cccs1`, the inhibition is 97.5% (active).

As for `CCOc1ccc(NC(=S)N2CCCCCC2)cc1`, the inhibition is -2.3% (inactive).

In the case of `CN1CCN(C(=O)c2ccccc2NC(=O)COc2ccccc2Cl)CC1`, the inhibition is -2.4% (inactive).

Turning to `O=C(CSC(=S)N1CCCCC1)c1c(F)cccc1F`, the inhibition was 87.8% (active).

Regarding `COC(=O)Cn1cnc2scc(-c3ccc(C)c(C)c3)c2c1=O`, the inhibition is 1.3% (inactive).

Consider `C[C@H](CO)N1C[C@H](C)[C@H](CN(C)C(=O)c2ccncc2)OCc2ccccc2-c2c(n(C)c3ccccc23)C1=O`, for which the inhibition is 1.4% (inactive).

As for `O=C(OCC(=O)N1CCCC1)c1ccc(Cl)nc1`, the inhibition was -2.6% (inactive).

`COc1ccc(/C=N/Nc2ccccc2C(=O)O)cc1`: the inhibition is 42.5% (active).

Turning to `O=C1CCC(CCC(=O)N2CCCC(C(=O)c3ccc(Cl)cc3)C2)=NN1` (configuration not stated), the inhibition was -3.2% (inactive).

For `Cc1ccc(S(=O)(=O)c2c[nH]c3ccc(C)cc3c2=O)cc1`, the inhibition is -0.1% (inactive).

As to `Cc1ccc(S(=O)(=O)NN=C2CC(C)(C)CC(=O)C2(C)C)cc1`, the inhibition is -2.2% (inactive).

Regarding `CCc1ccc(NC(=O)CS(=O)CC(=O)N2CCN(c3ccccc3F)CC2)cc1` (configuration not stated), the inhibition was 2.2% (inactive).

On to `COc1ccc(/C=N/NC(=O)C(C)N(c2ccc(OC)cc2)S(C)(=O)=O)cc1` (configuration not stated), for which the inhibition is 2.2% (inactive).

As for `COc1ccc(-c2c(-c3cc(OC)cc(OC)c3)n(C)c3ccc(-c4ccn[nH]4)cc23)cc1`, the inhibition is -1.9% (inactive).

As for `C/C(O)=C\c1nc(=O)c2c(C)cc(C)nc2n1-c1ccccc1`, the inhibition was 1.8% (inactive).

In the case of `CNC(=O)NC(=O)C(OC(=O)c1cccc(S(=O)(=O)N2CCCCC2)c1)c1ccccc1` (configuration not stated), the inhibition is -0.2% (inactive).

Regarding `CC(C)NS(=O)(=O)c1ccc(OCC(=O)NC2CCCCCC2)cc1`, the inhibition was -0.6% (inactive).

On to `Cc1cc(F)ccc1S(=O)(=O)Nc1ccc(C(=O)N(C)Cc2ccco2)cc1`, for which the inhibition was 2.5% (inactive).

On to `COc1ccc2oc(=N)c(C(=O)Nc3ccc(Br)cc3)cc2c1`, for which the inhibition was -1.8% (inactive).

For the molecule `O=S1(=O)CSCS(=O)(=O)C1`, the inhibition was 2.4% (inactive).

In the case of `Cc1ccccc1CC1(CO)CCCN(Cc2ccc3c(c2)OCCO3)C1` (configuration not stated), the inhibition was -4% (inactive).

Consider `N#Cc1ccccc1-n1c(N)c(C(=O)N2CCCC2)sc1=S`, for which the inhibition is 7.5% (inactive).

On to `O=C(NN=Cc1ccccc1O)NN=Cc1ccccc1O`, for which the inhibition is 59.1% (active).

On to `CC(O)C(NS(=O)(=O)c1ccc(Cl)cc1)C(=O)OCc1cc([N+](=O)[O-])cc2c1OCOC2` (configuration not stated), for which the inhibition is -3.7% (inactive).

With `CCc1cccc(NC(=S)N(CCN(C)C)C2CCN(C(C)C)CC2)c1`, the inhibition was 4.4% (inactive).

As to `Cc1cccc(OCC(=O)NCCNC(=O)c2cccnc2)c1`, the inhibition is 0.6% (inactive).

Consider `CCCCC(=O)Nc1nc(C)c(-c2csc(Nc3ccc(Cl)cc3)n2)s1`, for which the inhibition is -1.7% (inactive).

`Cn1c(Cc2csc(N)n2)nnc1SC/C=C/c1ccccc1`: the inhibition was -1.7% (inactive).

As for `COc1cccc(/C=C/C(=O)OCC(=O)N2CCCc3ccccc32)c1`, the inhibition is -1.7% (inactive).

For the molecule `O=C(/C=C/Nc1ccc(S(=O)(=O)Nc2cnc3ccccc3n2)cc1)c1cccnc1`, the inhibition is 5.4% (inactive).

Regarding `C=CC1=C(C(=O)O)N2C(=O)[C@@H](NC(=O)/C(=N/OCC(=O)O)c3csc(N)n3)[C@H]2SC1`, the inhibition was 97.4% (active).

On to `COc1cc(/C=N/NC(=O)c2cccnc2)ccc1OC(=O)c1cccc(Br)c1`, for which the inhibition is 1.7% (inactive).

For `CCC1(C)N(O)C(C)(C)C(c2ccc(OC)cc2)=[N+]1[O-]` (configuration not stated), the inhibition is -1.7% (inactive).

With `O=C(OCC(=O)N1CCN(C(=O)c2ccco2)CC1)c1ccccc1Cc1ccccc1`, the inhibition was -3.5% (inactive).

Take `COC(=O)C1=C(C)NC(=S)NC1c1ccc(OCC(=O)N2CC(C)OC(C)C2)c(OC)c1` (configuration not stated): the inhibition is -3.9% (inactive).

Regarding `Cc1ccccc1CC1(CO)CCCN(C(=O)c2cc(-c3ccccc3)no2)C1` (configuration not stated), the inhibition is 120% (active).

As to `CCOC(=O)CCc1c(C)c2ccc(OCc3nn[nH]n3)c(C)c2oc1=O`, the inhibition was 2.9% (inactive).

For `CCc1ccccc1N(CC(=O)NCCSCc1ccco1)S(C)(=O)=O`, the inhibition was -1.4% (inactive).

Consider `CCOCCCNc1c(CC)c(C)c(C#N)c2nc3ccccc3n12`, for which the inhibition is -1% (inactive).

Regarding `O=C(COc1ccccc1F)NNC(=O)c1ccc(N2CCCCC2)c([N+](=O)[O-])c1`, the inhibition was 0.7% (inactive).

For the molecule `Cc1nnsc1C(=O)NCc1c(F)cccc1Cl`, the inhibition is -0.5% (inactive).

Take `O=C(COc1cccc(F)c1)Oc1ccc(C(=O)c2ccccc2)cc1`: the inhibition was 89.8% (active).

Regarding `O=C(COC(=O)c1cc([N+](=O)[O-])ccc1NCc1ccccc1)NC1CCCCC1`, the inhibition was 0.9% (inactive).

Turning to `CCc1cc(-c2nnn(CCC3COCCO3)c2CC)ccc1-c1cn(Cc2ccc3ccccc3c2)nn1` (configuration not stated), the inhibition is 2.9% (inactive).

Regarding `CCOc1ccc(N(CC(=O)NCC2CCCO2)S(=O)(=O)c2ccc(C)cc2)cc1` (configuration not stated), the inhibition is 0.9% (inactive).

With `C=CCO/N=C(\C)c1c(O)c(C)c(-c2ccccc2)n(-c2ccccc2)c1=O`, the inhibition was 6.7% (inactive).

On to `O=C(N/N=C/c1cccc(Br)c1)c1ccc(N2CCCC2=O)cc1`, for which the inhibition is 94.9% (active).

For `CCOC(=O)c1c(-n2cnnn2)sc(C)c1C`, the inhibition was 0.1% (inactive).

Take `N#Cc1c(-c2ccccc2)nc(SCc2cccc(C(F)(F)F)c2)[nH]c1=O`: the inhibition is 2.7% (inactive).

On to `CCOC(=O)C/C(C)=N\Nc1ccc([N+](=O)[O-])cc1[N+](=O)[O-]`, for which the inhibition was 2.8% (inactive).

On to `Cc1cc(C(=O)N2CCN(c3ccccn3)CC2)c(C)o1`, for which the inhibition was 39.4% (active).

In the case of `Cc1c(CCC(=O)O)c(=O)oc2cc(OCc3ccc(Br)cc3)ccc12`, the inhibition is 5.4% (inactive).

In the case of `COc1ccc2[nH]c3nc(SCC(=O)NC4CC4)nnc3c2c1`, the inhibition is -4.6% (inactive).

For the molecule `COCCNC(=O)Nc1ccc2nc(-c3ccco3)c(-c3ccco3)nc2c1`, the inhibition was 60.1% (active).

As for `Cc1cc(Cl)ccc1NC(=S)N1CCC(C(N)=O)(N2CCCCC2)CC1`, the inhibition was -1.3% (inactive).

Turning to `Cc1nc2ccc(NC(=S)N3CCC(C)CC3)cc2nc1C`, the inhibition was 2.1% (inactive).

Regarding `O=C(Nc1cccnc1)c1ccc(Cl)cc1[N+](=O)[O-]`, the inhibition was 0.9% (inactive).

`CC(Oc1ccc(Cl)cc1)c1ccnn1S(C)(=O)=O` (configuration not stated): the inhibition was -1.9% (inactive).

Take `OCCN1CCN(C(=S)c2ccc(-c3ccccc3)cc2)CC1`: the inhibition was 92.5% (active).

In the case of `CCCn1c(C2CCCN2c2nc(-c3ccc(C)cc3)cs2)nc2cc(Cl)c(N3CCCCC3)cc21` (configuration not stated), the inhibition is 3.4% (inactive).

With `Cc1c(NC(=O)C(=O)N/N=C/c2cccs2)c(=O)n(-c2ccccc2)n1C`, the inhibition was 3.9% (inactive).
